Active and inactive are the calls of the source. The rule behind the calls is not given here.

What is called IC50 is the concentration at which inhibition is half-maximal.

Experiment [1] concerns Staphylococcus aureus. Kind of experiment: Antibacterial activity against Staphylococcus aureus at 100 ug/ml. Type of experiment: functional, organism-based.
Experiment [2] deals with Ehrlich. In words: Cytotoxicity activity against mouse EAC at 100 ug/ml. It is filed as functional, cell-based.
Experiment [3] concerns Escherichia coli. Kind of experiment: Antibacterial activity against Escherichia coli at 100 ug/ml. It is filed as functional, organism-based.
For experiment [4], the system named is Candida albicans. Kind of experiment: Antifungal activity against Candida albicans at 100 ug/ml. Type of experiment: functional, organism-based.
Experiment [5] has as its system Radical scavenging activity. Kind of experiment: Antioxidant activity assessed as DPPH radical scavenging activity after 30 mins. Type of experiment: functional. A digest of the protocol: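 In EtOH, test concentrations 5, 10, 20, 50, 100 µM mixed with DPPH (0.1 mM final). A517 read after 30 min. Percent inhibition calculated against DPPH-only control, corrected for the compound's own absorbance at 517 nm. IC50 taken from the plotted inhibition curve as the concentration scavenging 50% of DPPH. Trolox served as positive control.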

With `C=C1CCC[C@H]2[C@](C)(CC3=CC(=O)C(NC)=CC3=O)[C@@H](C)CC[C@@]12C`, the outcome in experiment [1], in experiment [2], in experiment [3] and in experiment [4] was inactive.
Turning to `Cc1c(C)c2c(c(C)c1O)CCC(C)(C(=O)O)O2` (centres undefined) [TROLOX], the IC50 in experiment [5] was 16 µM.
In the case of `C=C1CCC[C@H]2[C@](C)(CC3=CC(=O)C=C(N)C3=O)[C@@H](C)CC[C@@]12C`, the outcome in experiment [1], in experiment [2], in experiment [3] and in experiment [4] was inactive.
As to `C=C1CCC[C@H]2[C@](C)(Cc3cc(O)ccc3O)[C@@H](C)CC[C@@]12C` [ARENAROL], the IC50 in experiment [5] stood at 19 µM.
Take `C=C1CCC[C@H]2[C@](C)(CC3=CC(=O)C(Nc4ccc(O)c(C[C@]5(C)[C@@H](C)CC[C@@]6(C)C(=C)CCC[C@@H]56)c4)=CC3=O)[C@@H](C)CC[C@@]12C` [POPOLOHUANONE F]: the result in experiment [1], in experiment [2], in experiment [3] and in experiment [4] was inactive. For the same compound, the IC50 in experiment [5] worked out at 35 µM.
Take `C=C1CCC[C@H]2[C@](C)(CC3=CC(=O)C=C(Nc4ccc(O)c(C[C@]5(C)[C@@H](C)CC[C@@]6(C)C(=C)CCC[C@@H]56)c4)C3=O)[C@@H](C)CC[C@@]12C` [POPOLOHUANONE A]: the IC50 in experiment [5] amounted to 35 µM.
For the compound `C=C1CCC[C@H]2[C@](C)(CC3=CC(=O)C(N)=CC3=O)[C@@H](C)CC[C@@]12C`, the outcome in experiment [1], in experiment [2], in experiment [3] and in experiment [4] was inactive.
For the compound `C=C1CCC[C@H]2[C@](C)(CC3=CC(=O)C=C(NC)C3=O)[C@@H](C)CC[C@@]12C`, the result in experiment [1], in experiment [2], in experiment [3] and in experiment [4] was inactive.

These data come from ChEMBL document CHEMBL1157086, “Sesquiterpenoid aminoquinones from the marine sponge Dysidea sp” (J Nat Prod, 2010).
